Screening data: PubChem, The Scripps Research Institute Molecular Screening Center
Sampled rows, rich in hits. Any-hit rate of the full collection: about 3.9%.
M1 ag: agonists of human M1 muscarinic receptor; P11229; CHO-K1 hM1, Fluo-8 calcium fluorescence, agonist mode; 0% DMSO, 100% acetylcholine EC100; activation, % at 3 µM; 0.33% of 360,000 active; AID 588814;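 active means activation above the run's mean compound activation plus 3 SD, cut at about 16% in these data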;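 further: peak over basal fluorescence ratio within a 140 s kinetic read after compound addition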
TAAR1 antagonist: antagonists of human TAAR1. CHO RD-HGA16 TAAR1, Fluo-8 calcium fluorescence, antagonist. 1.5% of 360,000 active. AID 624466. Q96RJ0. inhibition, % at 3 µM;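 active means inhibition above a per-plate cutoff, the mean inhibition of test compounds on that plate plus 3 SD, cut at about 49% in these data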;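 further: 0% = DMSO plus EC80 beta-PEA response and 100% = DMSO alone without agonist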
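Test system – hTAAR1-expressing CHO RD-HGA16 cells, Gα16-coupled · Reagent – β-PEA at EC80 concentration, post-compound challenge · Compound dosing – 3 µM, single point · Timing – 140 s kinetic read after compound, 140 s after agonist · Detection – Fluo-8 intracellular calcium dye fluorescence, real-time kinetic reads · Control set – DMSO and EC80 PEA controls · Repeats – n of 1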
TAAR1 ag: human TAAR1 agonism | AID 624467 | 0.99% of 360,000 active | CHO RD-HGA16 TAAR1, Fluo-8 calcium fluorescence; vehicle wells 0%, saturating PEA agonist 100% | Q96RJ0 | activation, % at 3 µM;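 active means activation above the mean activation of all test compounds in the run plus 3 SD, cut at about 38% in these data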
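Test system: RD-HGA16 (CHO) cells co-expressing Gα16 and hTAAR1 | Doses: Single dose, 3 µM | Schedule: 17-24 h seeding, 75 min 37 °C dye, 30 min RT | Evaluation: % activation from peak over basal fluorescence ratio, DMSO-to-PEA scaled | Technique: Kinetic Fluo-8 calcium fluorescence | Benchmarks: Low control DMSO, high control PEA (EC100)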
HTR2A ag: mouse HTR2A agonism via beta-arrestin recruitment | P35363 | CHO-K1 mHTR2A beta-arrestin complementation, luminescence; percent of 30 µM serotonin response | activation, % at 7.6 µM | 0.66% of 360,000 active;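 active means activation above a run cutoff, the mean activation of all tested compounds plus 3 SD, cut at about 14% in these data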;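 further: 0% = plate median of compound wells and 100% = 30 µM serotonin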
Target sequence (P35363 whole entry, looked up): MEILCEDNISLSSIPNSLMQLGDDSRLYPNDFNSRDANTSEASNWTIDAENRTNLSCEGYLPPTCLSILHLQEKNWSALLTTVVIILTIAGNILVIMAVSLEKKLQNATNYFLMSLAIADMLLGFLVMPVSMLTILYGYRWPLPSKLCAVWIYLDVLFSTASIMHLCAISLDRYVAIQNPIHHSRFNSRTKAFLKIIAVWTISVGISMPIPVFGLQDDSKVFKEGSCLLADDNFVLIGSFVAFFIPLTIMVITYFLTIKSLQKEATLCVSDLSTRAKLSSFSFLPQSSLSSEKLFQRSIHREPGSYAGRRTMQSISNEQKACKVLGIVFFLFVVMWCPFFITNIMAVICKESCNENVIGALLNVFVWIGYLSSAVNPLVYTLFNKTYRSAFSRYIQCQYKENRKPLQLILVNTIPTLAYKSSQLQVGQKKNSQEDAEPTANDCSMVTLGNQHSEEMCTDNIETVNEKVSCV
CHRM1 PAM: potentiates human M1 receptor response to acetylcholine; P11229; CHO-K1 hM1, Fluo-8 calcium fluorescence, ACh EC20; 0% = ACh EC20, 100% = maximal ACh; activation, % at 3 µM; 0.088% of 360,000 active; in the data active means activation above about 19%, passing the limit was not always enough
CHRM1 antagonist: human CHRM1 antagonism | P11229 | CHO-K1 hM1, Fluo-8 calcium fluorescence, ACh EC80 antagonist | inhibition, % at 3 µM | 1.3% of 360,000 active;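 active means percent inhibition above its own plate's cutoff, namely the mean of that plate's compound wells plus 3 SD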;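 further: peak over basal fluorescence ratio during 140 s after agonist addition; 0% = ACh EC80 plus DMSO and 100% = DMSO alone without agonist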
* = called active by the depositor; . = no result shown.

SMILES	M1 ag	TAAR1 antagonist	TAAR1 ag	HTR2A ag	CHRM1 PAM	CHRM1 antagonist
Cc1ccccc1-c1cnc(C(O)c2cc(Cl)cc(Cl)c2)[nH]1 (stereo unspecified)	-2	22	6	-7	-5	4
Cc1cc(=O)oc2cc(NC(=O)Cc3ccccc3[N+](=O)[O-])ccc12	-3	7	0	-5	0	-6
CSc1nnc(C)c(/C=C/Nc2ccc(F)cc2)n1	-3	32	68*	-2	0	2
CC(=O)Nc1cccc(N)c1	-5	6	1	1	0	-8
CN1CCS/C1=C\C=C1/SC(=S)N(CC(=O)O)C1=O	12	12	45*	-5	-8	6
CCC(Sc1nc2ncccc2[nH]1)C(=O)NCCc1ccccc1 (stereo unspecified)	-8	-14	3	-8	5	-12
CCc1ccc(N/C(SCc2ccccc2C)=C(/C#N)C(=O)NCc2ccco2)cc1	-1	51*	1	-5	6	-6
COc1ccccc1Nc1nn2c(=O)c3ccc(C(=O)N4CCCC(C)C4)cc3nc2s1 (stereo unspecified)	-10	50*	6	-5	-12	6
COc1ccc(CN(C)C(=O)C2CCN(S(=O)(=O)c3cccs3)CC2)cc1F	-3	3	0	-6	0	7
CCOc1ccc(N2CC(C(=O)Nc3nnc(CC)s3)CC2=O)cc1 (stereo unspecified)	-4	-17	6	2	28*	1
O=C(NCc1ccc(F)cc1)c1cccc2c1C(=O)c1ccc(N3CCC(N4CCCCC4)CC3)cc1S2(=O)=O	-8	-2	2	2	-25	40*
Oc1ccc(Cl)cc1Nc1nc(NCC2CCCO2)c2ccccc2n1 (stereo unspecified)	-4	57*	18	-2	-15	20
CC1Cc2cc(-c3csc(NC(=O)Cc4ccccc4)n3)ccc2N1S(C)(=O)=O (stereo unspecified)	-6	54*	8	-14	-9	20
O=C(NCCc1ccc(Cl)cc1)Nc1ccc(Cl)cc1	-1	30	42*	-3	-11	26
O=C(CN1CCN(C(c2ccccc2)c2ccccc2)CC1)NC(=O)NCc1ccco1	-4	-18	17	-2	-11	30*
O=C(CN1CCN(c2ccc(F)cc2)CC1)N1N=CCC1c1ccccc1 (stereo unspecified)	-12	-1	9	-2	9	103*
C/C(=N/NC(=O)CNC(=O)CCc1ccccc1)c1ccc(Cl)cc1	-4	-29	2	7	-3	5
O=C(COc1cccnc1[N+](=O)[O-])Nc1ccc2c(c1)CCC2	-4	-9	0	1	-20	36*
O=C(NCc1ccccc1F)c1ccc(S(=O)(=O)N2CCCC2)cc1	-4	21	2	-4	7	-11
CCOC(=O)C1CCCN(c2c(NCc3ccco3)c(=O)c2=O)C1 (stereo unspecified)	27*	-4	8	4	12	-19
COc1ccc(N2CC(C(=O)Nc3c4c(nn3-c3ccc(OC)cc3)CS(=O)(=O)C4)CC2=O)cc1 (stereo unspecified)	1	7	2	8	26*	-26
Cc1cc(NC(=O)c2ccccc2)n(-c2nc3ccccc3[nH]2)n1	-1	14	3	0	3	5
CN(CC(=O)Nc1cccc(F)c1)C(=O)CSc1ccccc1F	0	-7	1	-9	-4	9
CCCCN1CC(COCc2ccccc2)Oc2cccc(OCCN3C(=O)[C@@H]4[C@H](C3=O)C3C=C[C@H]4C3)c2S1(=O)=O (stereo partly specified)	0	70*	18	0	-12	31
CCCCN1C(=O)/C(=C/C=C2/CC(C)(C)CN2C)SC1=S	31*	17	26	3	-18	36*
SMILES	M1 ag	TAAR1 antagonist	TAAR1 ag	HTR2A ag	CHRM1 PAM	CHRM1 antagonist
O=S(c1ccc2ccccc2c1)c1cnns1 (stereo unspecified)	0	-7	55*	1	8	-3
O=C(c1ccc(=O)n(Cc2ccccc2)n1)N1CCN(C/C=C/c2ccccc2)CC1	0	-11	7	-2	-19	41*
CCC1CN(C(=O)N2CCC(C(=O)Nc3ccccc3F)CC2)c2ccccc2O1 (stereo unspecified)	0	36	9	-1	4	-2
COc1ccc2[nH]c(=O)c(CN(Cc3cccs3)S(=O)(=O)c3cccc4nsnc34)cc2c1	-3	53*	21	0	-13	32*
CC(C)NC(=O)c1ccc(CN2CCc3ccccc3C2)cc1	-9	-1	2	-2	-27	45*
C=CC(=O)Nc1ccc(N(C)c2ccnc(Nc3ccc(N4CCN(C)CC4)cc3)n2)cc1	-11	4	7	-8	-32	56*
O=C(CN1C(=O)NC2(CCCCC2)C1=O)Nc1ccccc1N1CCCCC1	-1	-6	-1	1	8	-8
CC1(C(=O)NCc2cccc(C(F)(F)F)c2)CCN1Cc1ccc2ccccc2c1 (stereo unspecified)	-8	14	2	-12	-19	32*
COc1ccc(OC)c(NC(=O)C(C)Oc2ccc(Br)cc2)c1 (stereo unspecified)	-8	21	4	-8	-13	5
COC(=O)C1=C(C)N(Cc2ccccc2)C(=NCc2cccc(C(F)(F)F)c2)N[C@H]1c1cccc(F)c1	0	34	42*	2	3	4
O=C(N/N=C/c1ccc(O)cc1O)c1ccc(CN2C(=O)c3cccc4cccc2c34)cc1	16*	-4	2	-2	-4	2
COCCCNC(=S)Nc1cc(C)c(C)cc1C	-8	-13	0	2	-23	62*
COC(=O)[C@]12C[C@H](CC(=O)N3CCSCC3)C(=O)N(CCC3=CCCCC3)C1=C[C@H](C(C)(C)C)O[C@@H]2C	.	-58	-2	.	.	.
COc1ccc(/C=C/C(=O)NCCSCc2ccco2)cc1OC	-2	-20	0	-3	4	-12
C[C@@H]1ON(C)[C@H]2C[C@H]3c4[nH]c5c(-c6ccc(C(F)(F)F)cc6)cccc5c4CCN3C(=O)[C@@H]12	.	-12	2	.	.	.
CCC(=O)Nc1ccc(N/C(N)=N/c2nc(C)cc(C)n2)cc1	-9	-7	4	0	-3	3
COCCn1c(SCC(=O)Nc2cc(C)on2)nnc1C(C)C	-2	6	-1	-2	1	-4
CC1(c2ccc(OC(F)F)cc2)NC(=O)N(CC(=O)Nc2ccc(N3CCCCC3)cc2)C1=O (stereo unspecified)	13	44	50*	6	-4	24
Cn1c(=O)c2c(nc(SCCN3CCCCC3)n2Cc2ccccc2)n(C)c1=O	-6	-16	0	-4	-17	39*
O=C(Nc1cccnc1)c1cc2cc(Br)ccc2o1	-2	-17	2	-3	-4	60*
